Test results: PMC9898299 (Heliyon, 2023)

Tested on: U937 cells
Test: CellTiter-Glo Luminescent cell viability assay
Type: cell-based, human
Conditions: Homo sapiens, U-937, 72 h, read-out: Percent inhibition at different concentrations of compounds (antiproliferative)
Method in brief: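 Human myeloid leukaemia U937 cells exposed to a range of test compound concentrations for 72 h, with Mitomycin C as positive control and DMSO diluent as negative control. CellTiter-Glo reagent added at an equal volume to the medium, mixed 2 min for lysis, then held 10 min at room temperature before luminescence was read. Viability was computed as RLU test ×100/RLU control. Half-maximal inhibitory concentration was fitted from the dose series.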
Compound `COC(=O)COc1ccc(NC(=O)C2(c3ccc(OC)cc3)CC2)cc1` [Compound 8i, Methyl 2-(4-(1-(4-methoxyphenyl)cyclopropane-1-carboxamido)phenoxy)acetate] has an inhibition at 25 µM of 28%, an inhibition at 50 µM of 38% and an inhibition at 100 µM of 80%. It also gave an inhibition at 200 µM of 101%.
`COC(=O)COc1ccc(NC(=O)C2(c3ccc(F)cc3)CC2)cc1` [Compound 8j, Methyl 2-(4-(1-(4-fluorophenyl)cyclopropane-1-carboxamido)phenoxy)acetate] gave an inhibition at 25 µM of -12%, an inhibition at 50 µM of 39% and an inhibition at 100 µM of 76%. It also gave an inhibition at 200 µM of 101%.
`COC(=O)COc1ccc(NC(=O)C2(c3ccc(F)cc3)CC2)c(C)c1` [Compound 8k, Methyl 2-(4-(1-(4-fluorophenyl)cyclopropane-1-carboxamido)-3-methylphenoxy)acetate] showed an inhibition at 25 µM of 32%, an inhibition at 50 µM of 74% and an inhibition at 100 µM of 101%. For the same compound, the inhibition at 200 µM was 102%.
Compound `COC(=O)COc1cccc(NC(=O)C2(c3ccc(Cl)cc3)CC2)c1` [Compound 8l, Methyl 2-(3-(1-(4-chlorophenyl)cyclopropane-1-carboxamido)phenoxy)acetate] has an inhibition at 25 µM of 63%, an inhibition at 50 µM of 96% and an inhibition at 100 µM of 101%. For the same compound, the inhibition at 200 µM was 102%.
Compound `COC(=O)COc1ccc(NC(=O)C2(c3ccc(Cl)cc3)CC2)cc1` [Compound 8m, Methyl 2-(4-(1-(4-chlorophenyl)cyclopropane-1-carboxamido)phenoxy)acetate] has an inhibition at 25 µM of 39%, an inhibition at 50 µM of 49% and an inhibition at 100 µM of 99%. The inhibition at 200 µM was 101%.
`COC(=O)COc1ccc(NC(=O)C2(c3ccc(Cl)cc3)CC2)c(C)c1` [Compound 8n, Methyl 2-(4-(1-(4-chlorophenyl)cyclopropane-1-carboxamido)-3-methylphenoxy)acetate] showed an inhibition at 25 µM of 28%, an inhibition at 50 µM of 33% and an inhibition at 100 µM of 101%. It also gave an inhibition at 200 µM of 101%.
`COC(=O)COc1ccc(NC(=O)C2(c3ccc(Cl)cc3)CC2)cc1Br` [Compound 8o, Methyl 2-(2-bromo-4-(1-(4-chlorophenyl)cyclopropane-1-carboxamido)phenoxy)acetate] showed an inhibition at 25 µM of 52%, an inhibition at 50 µM of 77% and an inhibition at 100 µM of 102%. It also gave an inhibition at 200 µM of 102%.
`COC(=O)COc1cccc(NC(=O)C2(c3cccc(Br)c3)CC2)c1` [Compound 8p, Methyl 2-(3-(1-(3-bromophenyl)cyclopropane-1-carboxamido)phenoxy)acetate] showed an inhibition at 25 µM of 37%, an inhibition at 50 µM of 60% and an inhibition at 100 µM of 101%. The inhibition at 200 µM was 102%.
Compound `COC(=O)COc1ccc(NC(=O)C2(c3cccc(Br)c3)CC2)c(C)c1` [Compound 8r, Methyl 2-(4-(1-(3-bromophenyl)cyclopropane-1-carboxamido)-3-methylphenoxy)acetate] has an inhibition at 25 µM of 27%, an inhibition at 50 µM of 84% and an inhibition at 100 µM of 100%. It also gave an inhibition at 200 µM of 101%.
In the case of `COC(=O)COc1ccc(NC(=O)C2(c3ccc(Cl)c(Cl)c3)CC2)cc1` [Compound 8s, Methyl 2-(4-(1-(3,4-dichlorophenyl)cyclopropane-1-carboxamido)phenoxy)acetate], the inhibition at 25 µM was 40%, the inhibition at 50 µM was 64% and the inhibition at 100 µM was 102%. For the same compound, the inhibition at 200 µM was 102%.

Tested on: not listed separately
Test: LDH release cytotoxicity assay
Type: cell-based
Conditions: human, U937 cells
Method in brief: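 U937 cells were plated in 96-well format and given various test compound concentrations, with Triton X100 as positive cytotoxicity control, for 4 h at 37 °C. Plates were spun 5 min at 1000 RPM, and supernatant was moved to a fresh plate with LDH detection reagent for 10 min at room temperature in the dark. Optical density was then read, and half-maximal concentration was derived from the doses.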
In the case of `COC(=O)COc1ccc(NC(=O)C2(c3ccc(OC)cc3)CC2)cc1` [Compound 8i, Methyl 2-(4-(1-(4-methoxyphenyl)cyclopropane-1-carboxamido)phenoxy)acetate], the inhibition at 4 h, 12.5 µM was -3%, the inhibition at 4 h, 25 µM was 0% and the inhibition at 4 h, 50 µM was -2%. The inhibition at 4 h, 100 µM was -2%.
In the case of `COC(=O)COc1ccc(NC(=O)C2(c3ccc(F)cc3)CC2)cc1` [Compound 8j, Methyl 2-(4-(1-(4-fluorophenyl)cyclopropane-1-carboxamido)phenoxy)acetate], the inhibition at 4 h, 12.5 µM was 0%, the inhibition at 4 h, 25 µM was -1% and the inhibition at 4 h, 50 µM was -2%. It also gave an inhibition at 4 h, 100 µM of -1%.
With `COC(=O)COc1ccc(NC(=O)C2(c3ccc(F)cc3)CC2)c(C)c1` [Compound 8k, Methyl 2-(4-(1-(4-fluorophenyl)cyclopropane-1-carboxamido)-3-methylphenoxy)acetate] the inhibition at 4 h, 12.5 µM was 0%, the inhibition at 4 h, 25 µM was 0% and the inhibition at 4 h, 50 µM was -1%. For the same compound, the inhibition at 4 h, 100 µM was 4%.
With `COC(=O)COc1cccc(NC(=O)C2(c3ccc(Cl)cc3)CC2)c1` [Compound 8l, Methyl 2-(3-(1-(4-chlorophenyl)cyclopropane-1-carboxamido)phenoxy)acetate] the inhibition at 4 h, 12.5 µM was -1%, the inhibition at 4 h, 25 µM was -1% and the inhibition at 4 h, 50 µM was 0%. The inhibition at 4 h, 100 µM was 2%.
Work on `COC(=O)COc1ccc(NC(=O)C2(c3ccc(Cl)cc3)CC2)cc1` [Compound 8m, Methyl 2-(4-(1-(4-chlorophenyl)cyclopropane-1-carboxamido)phenoxy)acetate] yielded an inhibition at 4 h, 12.5 µM of -1%, an inhibition at 4 h, 25 µM of 1% and an inhibition at 4 h, 50 µM of 1%. It also gave an inhibition at 4 h, 100 µM of 0%.
With `COC(=O)COc1ccc(NC(=O)C2(c3ccc(Cl)cc3)CC2)c(C)c1` [Compound 8n, Methyl 2-(4-(1-(4-chlorophenyl)cyclopropane-1-carboxamido)-3-methylphenoxy)acetate] the inhibition at 4 h, 12.5 µM was 0%, the inhibition at 4 h, 25 µM was -1% and the inhibition at 4 h, 50 µM was 1%. For the same compound, the inhibition at 4 h, 100 µM was -1%.
For `COC(=O)COc1ccc(NC(=O)C2(c3ccc(Cl)cc3)CC2)cc1Br` [Compound 8o, Methyl 2-(2-bromo-4-(1-(4-chlorophenyl)cyclopropane-1-carboxamido)phenoxy)acetate], the inhibition at 4 h, 12.5 µM was 0%, the inhibition at 4 h, 25 µM was -2% and the inhibition at 4 h, 50 µM was -2%. It also gave an inhibition at 4 h, 100 µM of -4%.
With `COC(=O)COc1cccc(NC(=O)C2(c3cccc(Br)c3)CC2)c1` [Compound 8p, Methyl 2-(3-(1-(3-bromophenyl)cyclopropane-1-carboxamido)phenoxy)acetate] the inhibition at 4 h, 12.5 µM was 0%, the inhibition at 4 h, 25 µM was -1% and the inhibition at 4 h, 50 µM was 0%. The inhibition at 4 h, 100 µM was 0%.
With `COC(=O)COc1ccc(NC(=O)C2(c3cccc(Br)c3)CC2)c(C)c1` [Compound 8r, Methyl 2-(4-(1-(3-bromophenyl)cyclopropane-1-carboxamido)-3-methylphenoxy)acetate] the inhibition at 4 h, 12.5 µM was -1%, the inhibition at 4 h, 25 µM was -1% and the inhibition at 4 h, 50 µM was 1%. It also gave an inhibition at 4 h, 100 µM of -2%.
`COC(=O)COc1ccc(NC(=O)C2(c3ccc(Cl)c(Cl)c3)CC2)cc1` [Compound 8s, Methyl 2-(4-(1-(3,4-dichlorophenyl)cyclopropane-1-carboxamido)phenoxy)acetate] showed an inhibition at 4 h, 12.5 µM of 4%, an inhibition at 4 h, 25 µM of 0% and an inhibition at 4 h, 50 µM of -1%. The inhibition at 4 h, 100 µM was 0%.
